Most compounds without a hit are left out; they make up all but 3% or so of the library.
KLK7 zymogen act = proKLK7 zymogen activators, primary screen, biochemical, fluorescence intensity; activation, % at 7 µM; 0.9% of 370,000 active; AID 652039, 2013; purified proKLK7, EDANS-DABCYL substrate fluorescence; 100% is mature enzyme control, 0% vehicle; Kallikrein-7 (Homo sapiens), P49862;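 active = activation above the mean of all tested compounds plus 3 SD, computed per campaign excluding outliers beyond control limits, cut at about 13% in these data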
PLC-beta3 inh = human PLC-beta3 inhibitors, primary screen, biochemical, fluorescence | 1-phosphatidylinositol 4,5-bisphosphate phosphodiesterase beta-3 (Homo sapiens), Q01970 | Purified PLC-beta3, fluorogenic substrate | inhibition, % at 12.2 µM | 0.18% of 370,000 active | AID 720704, 2013; in the data active = inhibition above about 11%;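 note: 0% = median of compound wells on plate and 100% = full blocker control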
PLC-gamma1 inh = PLC-gamma1 enzyme inhibitors, primary screen, biochemical, fluorescence, purified enzyme | 1-phosphatidylinositol 4,5-bisphosphate phosphodiesterase gamma-1 (Homo sapiens), P19174 | fluorogenic substrate | inhibition, % at 12.2 µM | 0.84% of 370,000 active | AID 720700, 2013; in the data active = inhibition above about 9.5%
Tn7 DDE FP = inhibitors of Tn7 peptide binding to fibrin DD(E), primary screen, biochemical, fluorescence polarization, human fibrin, Tn7 probe; Fibrinogen beta chain (Homo sapiens), P02675; FP displacement of FITC-Tn7 peptide from fibrin DD(E); 0% = median of compound wells per plate; inhibition, % at 8.3 µM; 0.13% of 370,000 active; AID 720508, 2013;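 active = inhibition above the mean of compounds falling within the control limits plus 3 SD of them, cut at about 14% in these data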;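 note: 0% = plate median of compound wells and 100% = 10 µM Aha-Tn7 peptide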
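Test system: human clot-derived fibrin DD(E) complex / Quantity: 2 µM final DD(E) protein / Incubation: 10 min plus 3 h, room temperature / Measured by: fluorescence polarization / Benchmarks: high control of 10 µM Aha-Tn7 peptide / Replicates: singlicate testing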
DDE Tn6 FP inh = inhibitors of Tn6 peptide binding to fibrin DD(E), primary screen, biochemical, fluorescence polarization, human fibrin, Tn6 probe; inhibition, % at 8.3 µM; 0.21% of 370,000 active; Fibrin DD(E) TRITC-Tn6 fluorescence polarization displacement; Fibrinogen beta chain (Homo sapiens), P02675;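 active = inhibition above a per-campaign cutoff: mean of compounds within control limits plus 3 SD, cut at about 15% in these data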;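 note: 0% = median of all compound wells on the plate and 100% = blocking peptide control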
NRP1-CendR mod = modulators of CendR peptide binding to NRP-1, primary screen, biochemical, fluorescence polarization, uHTS; FAM-RPARPAR peptide binding to NRP-1; inhibition, % at 25 µM; 0.85% of 360,000 active; AID 602438, 2012;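 active = inhibition or corrected inhibition above about 18%, plus a signal ratio from 0.5 to 1.5, limit read from the data, passing the limit was not always enough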
KLK7 act conf = proKLK7 zymogen activators, confirmation, biochemical, fluorescence intensity, triplicate. 68% of 3,200 active. shares compounds with KLK7 zymogen act. purified proKLK7, EDANS-DABCYL substrate fluorescence; scaled: vehicle 0, mature enzyme 100. AID 686949, 2013. activation, % at 7 µM;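 active = activation, as change over the incubation, above the mean of all tested compounds plus 3 SD, cut at about 13% in these data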
EDANS-DABCYL int = EDANS-DABCYL substrate optical interference, artefact control for kallikrein-7 zymogen activator project, biochemical, fluorescence intensity, high throughput. shares compounds with KLK7 zymogen act. no enzyme, 4 h; solvent 0%, active enzyme control 100%. AID 686952, 2013. activation, % at 7 µM. 80% of 3,200 active;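 active = activation above the all-compound mean plus 3 SD, ignoring values outside control-based bounds, cut at about 4.8% in these data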;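 note: value is the 4 h activation minus the activation read at time zero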
Numbers without * were called inactive; i = inactive; · = not tested or not shown.

SMILES	KLK7 zymogen act	PLC-beta3 inh	PLC-gamma1 inh	Tn7 DDE FP	DDE Tn6 FP inh	NRP1-CendR mod	KLK7 act conf	EDANS-DABCYL int
CC(C)(C)NC(=O)Nc1ccc2nccnc2c1	64.2*	i	i	3.5	4.6	11.1	69.5*	77.3*
COC(=O)c1ccc(Cn2ccc3ccc(-c4ccc5ccn(C(=O)c6ccccc6)c5c4)cc32)cc1	-22.9	-31.7	-26.7	7.7	6.5	·	·	·
Cc1ccccc1S(=O)(=O)Cc1ccc(C(=O)NCc2ccccc2)o1	0.6	-7.3	-0.6	-1.1	1.9	0.0	·	·
CCN1CCSc2ccc(C(=O)NCc3cccc(F)c3)cc21	15.7*	i	i	-3.0	3.8	-3.2	-56.0	-36.2
Nc1nc2nc(-c3ccc(F)cc3)cc(C(F)(F)F)n2n1	23.7*	-255.1	-164.3	-3.1	-2.7	-2.4	17.3*	15.7*
CC1CN(Cc2cc(=O)oc3cc(O)ccc23)CC(C)O1 (configuration not stated)	45.8*	i	i	-1.5	-5.9	7.4	66.6*	67.1*
Cc1cc2c(nc1C)CCCN2Cc1ccccn1	15.0*	-124.7	-97.0	6.7	6.9	·	-4.0	-6.6
C[C@H]1c2cccc(O)c2C(O)=C2C(=O)C3(O)C(O)=C(C(N)=O)C(=O)[C@@H](N(C)C)[C@@H]3[C@@H](O)[C@@H]21 (some centres not stated)	-4.7	-45.2	-33.5	1.9	-3.6	-5.5	·	·
COC(=O)[C@]12C=CCN1[C@H](c1ccc(OC)c(OC)c1)c1c(c3ccccc3n1S(=O)(=O)c1ccc(C)cc1)C2	-1.1	-93.8	-72.6	-4.2	-1.6	·	·	·
CCc1nnc(NC(=O)CSc2nc(C)cc(C)c2C#N)s1	13.7*	i	-481.0	-2.0	-8.2	5.4	81.9*	80.1*
O=C(Nc1ccccc1Oc1ccccc1)NC1CCCCN(Cc2cccc(Cl)c2)C1=O (configuration not stated)	0.5	5.5	1.4	1.6	1.1	·	·	·
CCOC(=O)c1c(NC(=O)COC(=O)c2nccnc2N)sc(C(=O)N(C)C)c1C	42.8*	-111.1	-121.7	1.3	4.7	-1.3	42.0*	45.8*
O=C(O)C1C(c2ccccc2)C(C(=O)N2CCOCC2)C1c1ccccc1 (configuration not stated)	1.2	4.2	6.3	-4.6	2.4	-7.2	·	·
CCOC(=O)C1=C(CSc2nc(CC)c(C)cc2C#N)OC(N)=C(C#N)C1c1ccc(OC)cc1 (configuration not stated)	5.3	-204.2	-184.4	-6.0	-2.6	-28.4	·	·
COCCCn1c(=S)[nH]c2ccc(N3CCOCC3)cc2c1=O	58.3*	i	i	9.4	3.4	-3.0	30.2*	48.5*
C#CCNC(=O)C[C@H]1C[C@@]2(C(=O)OC)C(=C[C@H](C(C)(C)C)O[C@@H]2C)N(Cc2ccc(Cl)cc2Cl)C1=O	0.1	1.5	0.9	-4.5	-9.8	·	·	·
C=CCNc1oc(-c2cccc(Cl)c2)nc1C#N	0.0	-1.0	0.5	-1.6	2.4	14.0	·	·
C=CCc1cccc(C=NNC(=O)c2ccco2)c1O	-15.6	-59.1	-41.3	0.4	-1.1	·	·	·

Assay outcomes deposited in PubChem BioAssay by several laboratories.
